Measured values taken from PubChem BioAssay AID623962 (The Scripps Research Institute Molecular Screening Center, 2012).
The source made the active and inactive calls.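 Rule for the calls: active = mean inhibition at 10 µM of 50% or more; inactive = mean inhibition at 10 µM below 50%.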

Test system: Huh-7.5 HCV Rluc replicon, luciferase luminescence, 72 h
Test: inhibition of HCV replicon replication, late-stage follow-up, orthogonal assay for HCV NS3 helicase inhibitor project, cell-based, luminescence, Renilla luciferase replicon (AID 623962)
Settings: at 10 µM; stronger effect = higher value
Summary of the method: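 Assay system: Huh-7.5 HCV Renilla luciferase replicon cells | Compound: One concentration, 10 µM in 0.5% DMSO | Times: 4-5 h attachment, 72 h compound exposure at 37 °C | Detection: Renilla luciferase luminescence from cell lysate after freeze/thaw lysis | Evaluation: % replication inhibition versus DMSO-treated cells | Controls: DMSO-only wells as reference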

Q: For `Cc1ccc2nc(-c3ccc(NC(=O)c4ccc(NC(=O)Nc5ccccc5)cc4)cc3)sc2c1S(=O)(=O)O`, which inhibition is on record?
A: -64% (inactive)

Q: How did the inhibition turn out when `Cc1ccc2nc(-c3ccc4nc(-c5ccc(NC(=O)c6ccc(N(C)C)cc6)cc5)sc4c3)sc2c1S(=O)(=O)O` was run?
A: 22% (inactive)
